The source made the active and inactive calls. The rule behind the calls is not given here.
Assays:
Rattus norvegicus [1] = assay: Toxicity in male Sprague-Dawley rat assessed as increase in liver weight at 100 mg/kg, po qd measured on day 14; assay type: organism-based; settings: in vivo
[2] = Cmax in Sprague-Dawley rat plasma at 1 mg/kg, po; assay type: ADME, organism-based; design: dose 1 mg/kg, route oral
[3] = Plasma concentration in C57BL6J mouse at 0.1 mg/kg, po qd administered for 21 days during spontaneous alteration T-maze assay; assay type: ADME, organism-based
In short: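 Male C57BL/6J mice aged 12 months (n = 20), with 2-month-old mice (n = 11) as young controls. Randomized and blinded. Single daily oral doses (10 mL/kg) for 21 days. On day 21, dosed 225 min before a spontaneous-alternation trial in a gray Plexiglas T-maze. Exposure measured in plasma and brain. One-way ANOVA.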

Rattus norvegicus [4] = assay: Lymphopenia activity in Sprague-Dawley rat assessed as change in lymphocyte counts at 10 mg/kg, po measured 5 hrs post dose; assay type: ADME, organism-based; settings: in vivo
Rattus norvegicus [5] = assay: Toxicity in male Sprague-Dawley rat assessed as weight loss at 10 to 100 mg/kg, po qd measured on day 14 relative to vehicle treated control; assay type: organism-based; settings: in vivo
[6] = Cmax in BALB/C mouse plasma at 2 mg/kg, po; assay type: ADME, organism-based; design: dose 2 mg/kg, route oral
[7] = Oral bioavailability in Sprague-Dawley rat plasma at 1 mg/kg; assay type: ADME, organism-based
[8] = Volume of distribution at steady state in BALB/C mouse plasma at 2 mg/kg, iv; assay type: ADME, organism-based; settings: read-out: Vdss
[9] = AUC in CD1 mouse at 10 mg/kg, po; assay type: ADME, organism-based; settings: in vivo
Cytochrome P450 3A4 = Cytochrome P450 3A4 (Homo sapiens, UniProt P08684); assay: Inhibition of CYP3A4 (unknown origin); assay type: ADME
Cytochrome P450 3A4, sequence (P08684 whole entry): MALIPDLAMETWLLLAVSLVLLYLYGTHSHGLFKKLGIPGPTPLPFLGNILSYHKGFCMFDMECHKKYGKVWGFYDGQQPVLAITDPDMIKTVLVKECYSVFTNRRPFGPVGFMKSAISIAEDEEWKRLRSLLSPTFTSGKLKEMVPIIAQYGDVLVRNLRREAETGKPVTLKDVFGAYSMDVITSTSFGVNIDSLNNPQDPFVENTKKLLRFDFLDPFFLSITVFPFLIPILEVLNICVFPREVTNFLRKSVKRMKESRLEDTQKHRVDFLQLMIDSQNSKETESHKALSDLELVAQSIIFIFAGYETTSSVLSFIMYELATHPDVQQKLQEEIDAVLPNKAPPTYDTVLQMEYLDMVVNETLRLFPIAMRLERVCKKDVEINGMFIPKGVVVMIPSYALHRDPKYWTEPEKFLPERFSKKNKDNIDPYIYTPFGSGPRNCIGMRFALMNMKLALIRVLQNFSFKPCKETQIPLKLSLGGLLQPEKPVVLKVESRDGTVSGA

[10] = AUC in Sprague-Dawley rat plasma at 1 mg/kg, iv; assay type: ADME, organism-based
[11] = Plasma concentration in Sprague-Dawley rat at 10 mg/kg, iv administered for 30 mins; assay type: ADME, organism-based
[12] = AUC in cynomolgus monkey plasma at 1 mg/kg, po; assay type: ADME, organism-based, Macaca fascicularis
Rattus norvegicus [13] = assay: Toxicity in Sprague-Dawley rat assessed as increase in serum ALT at 100 mg/kg, po qd measured on day 14; assay type: organism-based; settings: in vivo
[14] = Cmax in BALB/C mouse brain at 2 mg/kg, po; assay type: ADME, organism-based; design: dose 2 mg/kg, route oral
Salmonella typhimurium = assay: Genotoxicity in Salmonella typhimurium by Ames assay; assay type: toxicity, organism-based; settings: salmonella enterica subsp. enterica serovar typhimurium
[15] = Oral bioavailability in BALB/C mouse brain at 2 mg/kg; assay type: ADME, organism-based
Rattus norvegicus [16] = assay: Lymphopenia activity in Sprague-Dawley rat assessed as change in lymphocyte counts at 100 mg/kg, po measured 5 hrs post dose; assay type: ADME, organism-based; settings: in vivo
[17] = Half life in BALB/C mouse plasma at 2 mg/kg, iv; assay type: ADME, organism-based
[18] = Clearance in cynomolgus monkey plasma at 1 mg/kg, iv; assay type: ADME, organism-based, Macaca fascicularis
[19] = Tmax in beagle dog plasma at 1 mg/kg, po; assay type: ADME, organism-based, Canis lupus familiaris
[20] = Clearance in BALB/C mouse plasma at 2 mg/kg, iv; assay type: ADME, organism-based
[21] = AUC in cynomolgus monkey plasma at 1 mg/kg, iv; assay type: ADME, organism-based, Macaca fascicularis
[22] = molecular target: Sphingosine 1-phosphate receptor 2 (Homo sapiens) (UniProt O95136); assay: Displacement of [33P]S1P from S1P2 receptor (unknown origin) expressed in HEK cell membranes after 90 mins by scintillation counting based RLB method; settings: HEK293
Sphingosine 1-phosphate receptor 2 (Homo sapiens), sequence (O95136 whole entry): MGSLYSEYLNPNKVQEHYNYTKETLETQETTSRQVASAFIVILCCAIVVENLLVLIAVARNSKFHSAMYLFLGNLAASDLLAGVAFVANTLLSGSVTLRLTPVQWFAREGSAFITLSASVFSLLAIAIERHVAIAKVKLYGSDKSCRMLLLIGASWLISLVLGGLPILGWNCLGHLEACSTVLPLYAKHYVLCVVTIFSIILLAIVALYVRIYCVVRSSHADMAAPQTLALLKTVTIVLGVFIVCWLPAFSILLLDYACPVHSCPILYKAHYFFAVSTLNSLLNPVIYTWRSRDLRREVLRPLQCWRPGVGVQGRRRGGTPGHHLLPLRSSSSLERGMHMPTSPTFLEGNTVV
In short: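 S1P2 in transiently transfected HEK cell membranes, 5-10 µg per well, in HEPES pH 7.4 buffer with NaCl, MgCl2 and 0.1% fatty-acid-free BSA. [33P]S1P at 50 pM; non-specific binding defined with 1 µM unlabelled S1P. Incubated 90 min at 4°C, then filtered and scintillation counted. IC50 from non-linear curve fit of percent inhibition.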

[23] = Half life in BALB/C mouse brain at 2 mg/kg, iv; assay type: ADME, organism-based
Mus musculus = assay: Decrease in pulmonary antigen challenge-induced MCP1 level in CD1 mouse at 0.3 to 30 mg/kg, po qd; assay type: functional, organism-based
In short: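 Part of a 41-assay multiplexed in vivo screening panel run at Melior Discovery. CD1 mice received 0.3, 3 and 30 mg/kg orally once daily; endpoints were compared with vehicle-treated mice.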

[24] = Half life in BALB/C mouse plasma at 2 mg/kg, po; assay type: ADME, organism-based
[25] = Half life in Sprague-Dawley rat plasma at 1 mg/kg, iv; assay type: ADME, organism-based
[26] = Plasma concentration in Sprague-Dawley rat at 30 mg/kg, po measured 5 hrs post dose; assay type: ADME, organism-based
[27] = Half life in beagle dog plasma at 1 mg/kg, po; assay type: ADME, organism-based, Canis lupus familiaris
Rattus norvegicus [28] = assay: Lymphopenia activity in Sprague-Dawley rat assessed as change in lymphocyte counts at 30 mg/kg, po measured 5 hrs post dose; assay type: ADME, organism-based; settings: in vivo
[29] = Cmax in cynomolgus monkey plasma at 1 mg/kg, po; assay type: ADME, organism-based, Macaca fascicularis; design: dose 1 mg/kg, route oral
[30] = AUC in BALB/C mouse plasma at 2 mg/kg, iv; assay type: ADME, organism-based
[31] = Half life in beagle dog plasma at 1 mg/kg, iv; assay type: ADME, organism-based, Canis lupus familiaris
[32] = Volume of distribution at steady state in beagle dog plasma at 1 mg/kg, iv; assay type: ADME, organism-based, Canis lupus familiaris; settings: read-out: Vdss
Cytochrome P450 2C9 = Cytochrome P450 2C9 (Homo sapiens, UniProt P11712); assay: Inhibition of CYP2C9 (unknown origin); assay type: ADME
Cytochrome P450 2C9, sequence (P11712 whole entry): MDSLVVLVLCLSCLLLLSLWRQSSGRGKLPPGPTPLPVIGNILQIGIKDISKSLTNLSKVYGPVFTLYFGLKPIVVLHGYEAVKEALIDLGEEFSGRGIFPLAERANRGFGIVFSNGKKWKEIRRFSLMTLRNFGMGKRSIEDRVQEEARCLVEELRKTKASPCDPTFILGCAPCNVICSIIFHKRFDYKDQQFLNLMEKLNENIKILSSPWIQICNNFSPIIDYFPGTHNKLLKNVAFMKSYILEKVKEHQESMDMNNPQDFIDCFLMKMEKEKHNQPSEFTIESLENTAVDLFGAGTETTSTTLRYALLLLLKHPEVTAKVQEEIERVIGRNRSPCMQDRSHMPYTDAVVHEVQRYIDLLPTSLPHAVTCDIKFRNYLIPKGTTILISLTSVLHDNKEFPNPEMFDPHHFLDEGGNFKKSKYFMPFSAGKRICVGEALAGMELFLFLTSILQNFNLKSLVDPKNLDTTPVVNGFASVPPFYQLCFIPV

Rattus norvegicus [33] = assay: Toxicity in female Sprague-Dawley rat assessed as weight loss at 100 mg/kg, po qd measured on day 8; assay type: organism-based; settings: in vivo
Rattus norvegicus [34] = assay: Cardiotoxicity in Sprague-Dawley rat assessed as decrease in cardiac contractility at 30 mg/kg, iv administered for 30 mins; assay type: toxicity, organism-based, Heart; design: scale not given: the % may be the effect or the level left; settings: in vivo, 0.5 h
In short: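 Male Sprague-Dawley rats (327-400 g) under Inactin anaesthesia (100 mg/kg ip), with femoral arterial catheters for arterial pressure and heart rate, and a left-ventricular catheter for dP/dt at 50 mmHg. After a 30 min baseline, three sequential 30 min IV infusions of 3, 10 and 30 mg/kg in 20% DMA/40% PG/40% PEG-400. Treated n=4, vehicle n=5; unpaired t tests; plasma sampled after each infusion.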

[35] = molecular target: Sphingosine 1-phosphate receptor 2 (Homo sapiens) (UniProt O95136); assay: Agonist activity at S1P2 receptor (unknown origin) expressed in CHO cell membranes up to 10 uM after 30 mins by GTPgammaS binding assay; assay type: functional
[36] = molecular target: Sodium-dependent dopamine transporter (Homo sapiens) (UniProt Q01959); assay: Binding affinity to human recombinant dopamine transporter expressed in CHO cells; assay type: cell-based
Sodium-dependent dopamine transporter (Homo sapiens), sequence (Q01959 whole entry): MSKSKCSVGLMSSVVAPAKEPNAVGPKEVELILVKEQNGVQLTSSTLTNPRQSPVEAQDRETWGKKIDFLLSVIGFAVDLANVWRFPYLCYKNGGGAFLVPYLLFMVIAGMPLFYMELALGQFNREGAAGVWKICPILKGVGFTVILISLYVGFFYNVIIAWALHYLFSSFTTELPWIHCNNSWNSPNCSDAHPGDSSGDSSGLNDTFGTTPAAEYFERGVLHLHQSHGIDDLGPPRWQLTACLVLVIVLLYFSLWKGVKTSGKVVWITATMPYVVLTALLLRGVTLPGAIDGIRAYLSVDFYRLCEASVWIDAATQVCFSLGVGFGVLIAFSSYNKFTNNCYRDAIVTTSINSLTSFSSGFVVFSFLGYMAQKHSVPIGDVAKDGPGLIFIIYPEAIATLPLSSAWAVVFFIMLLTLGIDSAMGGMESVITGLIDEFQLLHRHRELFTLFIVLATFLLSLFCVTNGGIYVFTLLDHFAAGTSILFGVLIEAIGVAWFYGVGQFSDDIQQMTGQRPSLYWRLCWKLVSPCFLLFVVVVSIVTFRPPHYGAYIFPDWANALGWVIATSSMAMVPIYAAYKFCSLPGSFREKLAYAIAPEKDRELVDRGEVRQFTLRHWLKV

[37] = Cmax in Sprague-Dawley rat brain at 2 mg/kg, po; assay type: ADME, organism-based; design: dose 2 mg/kg, route oral
[38] = Half life in BALB/C mouse brain at 2 mg/kg, po; assay type: ADME, organism-based
[39] = Cmax in CD1 mouse at 10 mg/kg, po; assay type: ADME, organism-based; design: dose 10 mg/kg, route oral; settings: in vivo
[40] = molecular target: Sphingosine 1-phosphate receptor 3 (Homo sapiens, UniProt Q99500); assay: Agonist activity at S1P3 receptor (unknown origin) expressed in CHO cell membranes up to 10 uM after 30 mins by GTPgammaS binding assay; assay type: functional
Sphingosine 1-phosphate receptor 3, sequence (Q99500 whole entry): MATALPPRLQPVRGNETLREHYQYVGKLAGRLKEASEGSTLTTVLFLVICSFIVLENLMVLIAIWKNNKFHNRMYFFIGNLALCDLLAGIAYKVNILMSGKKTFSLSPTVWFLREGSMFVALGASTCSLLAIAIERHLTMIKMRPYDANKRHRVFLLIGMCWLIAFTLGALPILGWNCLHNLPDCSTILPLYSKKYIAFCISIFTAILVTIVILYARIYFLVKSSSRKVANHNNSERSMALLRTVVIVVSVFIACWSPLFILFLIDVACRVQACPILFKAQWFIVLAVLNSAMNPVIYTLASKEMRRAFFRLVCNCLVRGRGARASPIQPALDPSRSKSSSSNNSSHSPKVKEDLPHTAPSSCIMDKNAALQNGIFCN

[41] = Tmax in Sprague-Dawley rat brain at 2 mg/kg, po; assay type: ADME, organism-based
[42] = Plasma concentration in Sprague-Dawley rat at 30 mg/kg, iv administered for 30 mins; assay type: ADME, organism-based
[43] = AUC in beagle dog plasma at 1 mg/kg, iv; assay type: ADME, organism-based, Canis lupus familiaris

O=C(O)C1CN(Cc2ccc(OCc3ccc(Cl)c(Cl)c3)cc2)C1
Activity (Rattus norvegicus [1]): 20% | Cmax [2]: 400 ng/mL | concentration at 504 h ([3]; in vivo): 28.3 ng/g | concentration at 504 h ([3]; plasma): 41.6 ng/mL | Activity (Rattus norvegicus [4]): Non-toxic | Activity (Rattus norvegicus [5]): 10% | Cmax [6]: 300 ng/mL | bioavailability [7]: > 100% | Vd [8]: 1.9 L/kg | AUC [9]: 35000 ng·h/mL | INH (Cytochrome P450 3A4): > 20 µM | AUC [10]: 6400 ng·h/mL | concentration at 0.5 h [11]: 8660 ng/mL | AUC [12]: 5500 ng·h/mL | Activity (Rattus norvegicus [13]): Non-toxic | Cmax [14]: 43 ng/mL | Activity (Salmonella typhimurium): Non-toxic | bioavailability [15]: 56% | Activity (Rattus norvegicus [16]): Non-toxic | half-life [17]: 7.6 h | clearance [18]: 2.67 mL/min/kg | Tmax [19]: 1.5 h | clearance [20]: 4 mL/min/kg | AUC [21]: 6400 ng·h/mL | Activity [22]: inactive | half-life [23]: 9.8 h | Activity (Mus musculus): inactive | half-life [24]: 7.4 h | half-life [25]: 9 h | concentration at 5 h [26]: 5000 ng/mL | half-life [27]: 10 h | Activity (Rattus norvegicus [28]): Non-toxic | Cmax [29]: 650 ng/mL | AUC [30]: 8500 ng·h/mL | half-life [31]: 9.3 h | Vd [32]: 1.2 L/kg | INH (Cytochrome P450 2C9): > 20 µM | Activity (Rattus norvegicus [33]): 22% | Activity (Rattus norvegicus [34]): 10% | Activity [35]: inactive | Activity [36]: 63% | Cmax [37]: 120 ng/mL | half-life [38]: 10 h | Cmax [39]: 2500 ng/mL | Activity [40]: inactive | Tmax [41]: 8 h | concentration at 0.5 h [42]: 20300 ng/mL | AUC [43]: 12000 ng·h/mL
